# Compound activity: PubChem, several laboratories
# MT1-MMP act inh = MT1-MMP (human) activation inhibition; HT1080 RFP-PRO-GFP cells, GFP/RFP ratio fluorescence, overnight; percent of plate control window, DMSO zero; P50281; AID 651647; GFP/RFP ratio change, % at 20 µM; 0.061% of 360,000 active;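 active = GFP/RFP ratio change of at least 30% with cell ATP level not reduced by more than half and red fluorescence within 50% of control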
#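 Assay system: HT1080 RFP-PRO-GFP cells | Dosing: 20 µM single dose, 1% DMSO | Incubation: Cells overnight before dosing, compound overnight, 37 °C, 5% CO2 | Evaluation: GFP/RFP fluorescence ratio | Control set: DMSO-only wells and HT1080 RFP-L50D-GFP cell wells as references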
# NOD2 RIPK2 PPI = NOD2-RIPK2 protein interaction inhibition. O43353. CHO BLA complementation NOD2-RIPK2, CCF4 ratio. inhibition, % at 4.98 µM. 0.38% of 360,000 active; in the data active = inhibition above about 21%
# SKN-1 inh = C. elegans SKN-1 inhibition; 0.49% of 360,000 active; C. elegans VP596 Pgst-4::GFP/RFP ratio, acrylamide-induced, 24 h; inhibition, % at 21.8 µM;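 active = interference check ratio from 0.5 to 1.5 plus GFP to RFP signal ratio inhibition reaching or exceeding a fixed threshold, cut at about 30% in these data, passing the limit was not always enough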
# TLR4 MyD88 comp = TLR4-MyD88 interaction inhibition in cells; O00206+Q99836; HeLa CL3-4 TLR4/MyD88 BLA complementation, FRET ratio; inhibition, % at 8.4 µM; 0.18% of 200,000 active; AID 861; in the data active = inhibition above about 25%
# TLR9-MyD88 block = TLR9-MyD88 interaction inhibition | Q9NR96+Q99836 | CHO BLA complementation TLR9-MyD88, CCF4 FRET ratio | inhibition, % at 4.98 µM | 0.21% of 340,000 active;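 active = inhibition above the mean over all tested compounds plus 3 SD, cut at about 21% in these data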
# Target sequence (Q99836 whole entry, looked up): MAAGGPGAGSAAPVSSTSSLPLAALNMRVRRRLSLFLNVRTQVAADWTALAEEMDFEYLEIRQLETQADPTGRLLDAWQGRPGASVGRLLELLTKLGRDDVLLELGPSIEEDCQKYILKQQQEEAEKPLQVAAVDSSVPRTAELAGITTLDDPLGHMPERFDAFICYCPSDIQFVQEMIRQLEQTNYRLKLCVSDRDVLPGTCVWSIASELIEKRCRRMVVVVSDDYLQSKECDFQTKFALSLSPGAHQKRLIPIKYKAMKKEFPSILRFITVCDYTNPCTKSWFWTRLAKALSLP
# Target sequence (Q9NR96 whole entry, looked up): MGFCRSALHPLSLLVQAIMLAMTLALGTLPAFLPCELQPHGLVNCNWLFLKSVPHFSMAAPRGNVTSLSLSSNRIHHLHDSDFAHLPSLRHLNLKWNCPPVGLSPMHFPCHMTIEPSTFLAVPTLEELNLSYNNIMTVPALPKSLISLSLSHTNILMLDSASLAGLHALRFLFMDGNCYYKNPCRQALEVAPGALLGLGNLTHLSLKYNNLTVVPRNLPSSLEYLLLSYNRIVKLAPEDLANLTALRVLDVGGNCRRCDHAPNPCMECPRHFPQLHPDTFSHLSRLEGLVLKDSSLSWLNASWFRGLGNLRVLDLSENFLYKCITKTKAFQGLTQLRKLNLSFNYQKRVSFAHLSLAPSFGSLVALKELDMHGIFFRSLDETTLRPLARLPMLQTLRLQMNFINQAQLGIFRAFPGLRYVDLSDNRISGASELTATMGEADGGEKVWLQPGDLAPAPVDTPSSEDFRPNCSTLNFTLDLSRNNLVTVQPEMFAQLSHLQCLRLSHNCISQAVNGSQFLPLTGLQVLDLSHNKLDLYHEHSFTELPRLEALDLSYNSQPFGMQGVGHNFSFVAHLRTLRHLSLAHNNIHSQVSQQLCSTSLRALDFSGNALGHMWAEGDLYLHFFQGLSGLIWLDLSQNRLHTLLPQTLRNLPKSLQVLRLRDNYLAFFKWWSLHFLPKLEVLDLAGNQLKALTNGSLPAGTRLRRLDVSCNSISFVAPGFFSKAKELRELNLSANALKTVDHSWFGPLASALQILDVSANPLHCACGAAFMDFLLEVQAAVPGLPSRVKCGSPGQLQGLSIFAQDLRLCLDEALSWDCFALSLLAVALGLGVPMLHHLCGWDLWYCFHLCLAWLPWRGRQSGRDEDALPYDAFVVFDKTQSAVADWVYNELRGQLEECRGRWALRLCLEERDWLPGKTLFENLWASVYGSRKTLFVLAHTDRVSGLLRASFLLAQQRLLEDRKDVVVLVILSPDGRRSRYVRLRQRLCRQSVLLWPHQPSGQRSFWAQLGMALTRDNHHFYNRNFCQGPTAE
# Hits are given with their value; i = inactive; nt = no result shown. Shown are actives, neighbours in structure and some others; about 0.99% of the full set was active somewhere.
SMILES,MT1-MMP act inh,NOD2 RIPK2 PPI,SKN-1 inh,TLR4 MyD88 comp,TLR9-MyD88 block
COc1ccc(NC(=O)c2cc(-c3ccco3)on2)cc1,i,i,i,i,i
O=C(Nc1cccc(Oc2ccccc2)c1)C1Cc2c(-c3ccc4c(c3)OCO4)ccnc2O1 (stereo not drawn),i,i,36,nt,nt
COc1cccc(-c2cccc(NC(=O)C3CCN(CC4CCOC4)CC3)c2)c1 (stereo not drawn),i,i,46,nt,i
O=C1c2ccccc2C(=O)N1Nc1ccccc1,i,i,i,i,i
Cc1cccn2c(=O)c(/C=C3\SC(=S)NC3=O)c(NCCCN3CCOCC3)nc12,i,i,52,nt,i
CCOC(=O)Cc1csc(NC(=O)c2cc(-c3ccncc3)nc3ccccc23)n1,i,i,i,nt,i
COc1ccc(C(=O)/C=C/c2cn(CN3CCN(C)CC3)c3ccccc23)cc1,i,21,i,i,i
Cc1ccc(N2C(=O)c3ccccc3C(C)(C)C2=O)cc1,i,i,i,nt,i
O=C(/C=C/c1cccs1)Nc1ccncc1,i,i,i,i,i
Cc1c(C(=O)N(C)c2ccc(Cl)cc2)cnn1-c1ccccc1,i,i,38,nt,i
Cc1nnc(NC(=O)CCC(=O)NC2CCCCCCC2)s1,i,i,i,nt,i
C/C(=N\Nc1ncc(Br)cn1)c1cccc([N+](=O)[O-])c1,i,i,i,nt,i
CC1(C(=O)NS(=O)(=O)c2ccc(Cl)cc2)CCN1C(=O)Cc1cccs1 (stereo not drawn),i,i,i,nt,nt
CCCCn1nnnc1C(c1ccccc1)N1CCN(c2ccc(C)cc2)CC1 (stereo not drawn),i,i,i,nt,nt
CC1=NNC(=O)/C1=C\c1cn(-c2ccccc2)nc1-c1ccc(F)cc1,i,i,i,i,i
CCC(C)(C)NC(=O)C(c1cccn1C)N(C(=O)Cn1nnc2ccccc21)c1ccc(OC)cc1OC (stereo not drawn),i,i,43,i,i
Cc1nonc1OCCNc1ccc([N+](=O)[O-])cc1[N+](=O)[O-],i,i,i,i,i
CCCCn1nnnc1NCc1ccc(C)s1,i,i,41,i,i
NC(=O)COc1ccc(C(=O)/C=C2/C(=O)Nc3ccccc32)cc1,i,i,i,nt,i
Cn1c(=O)n(C)c2cc(/C=C(/C#N)C(=O)NCc3ccco3)ccc21,i,i,97,i,i
O=C(Nc1ccccc1)O/N=C/c1ccc(F)cc1,i,i,37,nt,i
O=C(/C=C/Nc1ccc(F)cc1)c1cccs1,i,i,i,i,i
Cc1cc(C)c2c(=O)n(CC(=O)Nc3cccc(F)c3)sc2n1,i,i,i,nt,i
O=C(NCCOc1ccc(Cl)cc1)c1ccc2ccccc2n1,i,i,39,i,i
CCOc1ccccc1NC(=O)c1nc(S(=O)(=O)Cc2cccc(C)c2)ncc1Cl,i,i,i,nt,i
SMILES,MT1-MMP act inh,NOD2 RIPK2 PPI,SKN-1 inh,TLR4 MyD88 comp,TLR9-MyD88 block
Clc1ccc(-c2cn3cccnc3n2)cc1Cl,i,i,41.8,i,i
CC(Sc1ccc(Cl)cc1)C(=O)Nc1ccc2c(c1)OCO2 (stereo not drawn),i,i,i,i,i
C[C@H](NC(=O)c1[nH]cnc1C(=O)Nc1ccc(Cl)cc1)C(=O)OC(C)(C)C,i,i,36,nt,i
COCCNC(=O)c1ccc(-c2ccc(OC)cc2C)c2ccoc12,i,i,36,nt,nt
CCc1ccc(C2C(C#N)=C(N)N(N(C)C)C3=C2C(=O)CCC3)cc1 (stereo not drawn),i,i,36.2,nt,i
Cc1ccc(NC(=S)NC(=O)C2CC2)c(C)c1,i,i,45,nt,i
CC1(C)CC(=Cc2cc(O)ccc2[N+](=O)[O-])C(=O)c2ccccc21,i,i,i,nt,i
CC(=O)Nc1cc(C(F)(F)F)ccc1OCC1CCCO1 (stereo not drawn),i,i,37,i,i
CCC(CC)C(C(=O)NCc1ccccc1)N1CCN(c2cccc(C)c2C)CC1 (stereo not drawn),i,i,i,nt,nt
Cn1nc(C(=O)N2CCN(S(=O)(=O)c3ccccc3)CC2)c2ccccc2c1=O,i,i,38,i,i
Cc1cc(N(CC(=O)O)S(C)(=O)=O)ccc1Br,i,i,i,i,i
O=C(NCCN1C(=O)C2C3C=CC(C3)C2C1=O)Nc1ccccc1O (stereo not drawn),i,i,38,i,i
CCN(CC)S(=O)(=O)c1cccc2c(N(C)C)cccc12,i,i,45.1,i,i
CC1=C2C3OC(=O)C(C)C3CCC2(C)C=CC1=NO (stereo not drawn),i,i,i,nt,i
COc1ccc(-c2nc3cnccn3c2Nc2ccc(C)cc2)cc1,i,i,i,i,i
Nc1ccc(C=C2C=Cc3ccccc32)cc1,i,i,52.4,nt,i
c1ccc2oc(SCc3nc4ccccc4s3)nc2c1,i,i,45.0,i,i
O=C(Nc1ccc(-c2nc3ncccc3o2)cc1)c1ccc(Br)o1,i,i,38.3,i,i
O=C(NCc1cccnc1)c1ccc(-c2ccc(Cl)cc2)o1,i,i,i,i,i
COc1cc(NCCCCC(C)N)c2nccc(C)c2c1 (stereo not drawn),i,i,36,nt,i
Cc1c(Cl)cccc1NC(=O)CC1NCCNC1=O (stereo not drawn),i,i,38.1,i,i
CC1C(=O)N2CCCc3cc(S(=O)(=O)N(C)CCC#N)cc1c32 (stereo not drawn),i,i,i,nt,i
C(=C\c1nc(-c2ccccc2)no1)/c1ccccc1,i,i,i,i,i
Cc1cc(C)c(NC(=O)COC(=O)C2CCN(c3ccc(C(F)(F)F)cn3)CC2)c(Cl)c1,i,i,36,nt,i
COc1ccc(/C=C2/C(=O)C(C)(C(C)C)CCC2C)cc1 (stereo not drawn),i,i,i,nt,i
SMILES,MT1-MMP act inh,NOD2 RIPK2 PPI,SKN-1 inh,TLR4 MyD88 comp,TLR9-MyD88 block
C(=C\c1nc(-c2ccncc2)no1)/c1ccccc1,i,i,79,i,i
Cc1occc1C(=O)NNC(=O)c1ccccc1[N+](=O)[O-],i,i,i,nt,i
CN(CC(=O)Nc1cccc(S(=O)(=O)N2CCCC2)c1)Cc1ccccc1,i,i,i,nt,i
Clc1ccc(CSc2ccc(-c3cccnc3)nn2)cc1,i,i,37.2,i,i
O=C(COC(=O)c1ccc(Cl)nc1)Nc1ccc2ccccc2c1,i,i,47.1,nt,i
Cc1ccc(OCCNC(=O)c2ccc3ccccc3n2)cc1,i,i,i,nt,i
CC1(C)C(=Cc2ccccc2)C(=O)c2ccccc21,i,i,40.6,nt,i
C=CCn1c(SCC(=O)c2c(N)n(C3CC3)c(=O)[nH]c2=O)nnc1-c1ccoc1C,i,i,i,nt,i
CCC(C)Sc1ccc([C@H]2N[C@@](Cc3ccccc3)(C(=O)OC)[C@H]3C(=O)N(CC)C(=O)[C@@H]23)cc1 (stereo partly drawn),i,i,i,nt,i
N/C(=N\OC(=O)c1ccc(Cl)c(Cl)c1)c1cccnc1,i,i,51,i,i
Cn1c(=O)c2c(-c3ccccc3)n(-c3ccc(N)cc3)cc2n(C)c1=O,i,i,49,nt,nt
O=C(/C=C/Nc1ccc(F)c(F)c1)c1cccs1,i,i,44,i,i
